# Assay outcomes as filed in PubChem.
# This excerpt belongs to a sample that is enriched for hits.
# XBP1 UPR activ: activators of adaptive arm of unfolded protein response (XBP1); hit rate 0.33% among 330,000; activation, % at 20 µM; CHO-XBP1 luciferase reporter, IRE1-XBP1 UPR activation, luminescence; percent of tunicamycin response, DMSO as zero;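 active = versus positive control, 20 µM dose yields 30% or more activation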;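 note: 100% = tunicamycin at 10 µg/mL and 0% = DMSO only wells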
#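 Assay system: CHO-XBP1 luciferase reporter cells; Schedule: 6 h treatment, 37 °C; Detection: glow luminescence from Steady-Glo reagent; Benchmarks: high control tunicamycin 10 µg/mL final, low control DMSO vehicle only.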
# Fh CTSL1 inh: blocks F. hepatica cathepsin L1 in PFM18AAP counter-screen. hit rate 0.49% among 300,000. recombinant F. hepatica cathepsin L1, Z-Leu-Arg-MCA fluorescence. inhibition, % at 5.96 µM. AID 1906;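 active = inhibition above the mean of all tested compounds plus 3 SD, set per screening campaign, cut at about 17% in these data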;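 note: 0% = plate median of test compound wells and 100% = 1 µM Z-Phe-Ala-diazomethylketone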
# CHOP UPR activ: apoptotic UPR (CHOP) activation; CHO-CHOP luciferase reporter, luminescence; percent of tunicamycin response over DMSO baseline; activation, % at 10 µM; hit rate 0.34% among 330,000; AID 449763;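 active = at 10 µM dose, activation of 40% or more, normalized to positive control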;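 note: 100% = tunicamycin at 10 µg/mL and 0% = DMSO alone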
#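 Material: CHO-CHOP cells, stable luciferase reporter of PERK-eIF2a-CHOP signalling; quantity: 500 reporter cells seeded per well; buffer or medium: F12 medium containing 10% fetal bovine serum; compound: one dose, 10 µM in 0.5% DMSO; incubation: 6 h compound treatment, 37 °C; measured by: Steady-Glo luciferase luminescence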
# UCH37 inh: blocks the human deubiquitinase UCH37; hit rate 0.33% among 330,000; Q9Y5K5; inhibition, % (test concentration not listed); purified proteasome/UCH37, Ub-AMC cleavage fluorescence;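 active = mean inhibition over replicate wells above about 20%, limit read from the data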;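 note: 0% = compound-free wells with enzyme and 100% = wells lacking proteasome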
# Target sequence (Q9Y5K5 whole entry, looked up): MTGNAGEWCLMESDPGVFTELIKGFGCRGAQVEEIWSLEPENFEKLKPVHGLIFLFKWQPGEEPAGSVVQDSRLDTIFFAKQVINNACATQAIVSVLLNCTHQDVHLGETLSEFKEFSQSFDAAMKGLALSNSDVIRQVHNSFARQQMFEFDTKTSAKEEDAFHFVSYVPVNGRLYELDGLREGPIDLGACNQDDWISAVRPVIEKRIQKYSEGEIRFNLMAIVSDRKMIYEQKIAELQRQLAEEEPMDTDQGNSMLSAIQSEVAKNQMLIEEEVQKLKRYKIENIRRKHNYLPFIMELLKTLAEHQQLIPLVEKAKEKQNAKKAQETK
#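 Material: human UCH37 enzyme supplied as purified proteasome complex. Measure: % inhibition of Ub-AMC cleavage fluorescence. Medium: pH 7.4 Tris-HCl (50 mM) with ovalbumin, ATP-MgCl2, DTT. Times: 30 min preincubation with enzyme, 25 min cleavage at room temperature. Detection: AMC fluorescence intensity at 355/460 nm.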
# CHOP inhibitor: CHOP inhibition in unfolded protein response. CHO-K1 CHOP-promoter luciferase, tunicamycin-induced, 15-18 h. inhibition, % at 10 µM. hit rate 3.8% among 220,000;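 active = compounds that reduced the stress-induced luciferase reporter signal by more than about 70% of percent inhibition, limit read from the data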;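 note: 0% = tunicamycin plus vehicle and 100% = wells without tunicamycin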
# CHOP confirm: confirmation of CHOP induction inhibitors | shares compounds with CHOP inhibitor | CHO-CHOP promoter luciferase reporter, tunicamycin-induced, luminescence | inhibition, % at 10 µM | hit rate 45% among 2,100 | AID 504437;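 active = mean of three repeat readings of reporter signal inhibition above a set limit, cut at about 70% in these data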;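 note: 0% = tunicamycin plus vehicle and 100% = wells lacking tunicamycin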
# * = called active by the depositor; nt = no result given.
SMILES,XBP1 UPR activ,Fh CTSL1 inh,CHOP UPR activ,UCH37 inh,CHOP inhibitor,CHOP confirm
COc1cc2nc(SCc3ccc(F)cc3)n(Cc3cccs3)c(=N)c2cc1OC,-2,5,0,-2,0,nt
CN1CCN(CCC(=O)NN=Cc2ccccc2F)CC1,nt,nt,nt,1,nt,nt
CN(Cc1c(C(=O)NN=Cc2cccs2)nnn1-c1nonc1N)c1ccccc1,nt,nt,nt,4,nt,nt
CCC(Cc1ccccc1)n1c(=S)[nH]c2ccccc2c1=O (stereo unspecified),2,4,-1,0,97*,82*
O=C(/C=C/c1cccc(C(F)(F)F)c1)Nc1cccc(C(F)(F)F)c1,6,1,5,0,97*,100*
COc1ccc(CN2CC(C(=O)NCCc3ccc(C)cc3)CC2=O)cc1 (stereo unspecified),-1,-3,-1,-2,4,nt
CCOC(=O)C1=C(O)/C(=C\c2ccc(CNC(=O)C(=O)Nc3ccc(C)c(C)c3)o2)N=C1C,nt,nt,nt,-1,109*,-3
Cn1c2ccccc2c(=O)c2c(=O)n(C3CCCCCC3)c(C3CCCCC3)nc21,nt,nt,nt,nt,105*,122*
CC(C)Cc1nnc(NC(=O)c2cc(S(=O)(=O)N(C)C)ccc2N2CCCC2)s1,-2,3,2,1,nt,nt
O=C(NCc1ccccn1)c1cc2n(n1)C(C(F)(F)F)CC(c1ccco1)N2 (stereo unspecified),0,-5,-2,5,1,nt
CN(C)C=NS(=O)(=O)c1cccn1-c1ncc(C(F)(F)F)cc1Cl,nt,nt,nt,3,nt,nt
CCCNC(=O)c1nnsc1S(=O)c1ccc(Cl)cc1 (stereo unspecified),-8,nt,-11,5,107*,141*
CCN(CC)S(=O)(=O)c1ccccc1C=NO,nt,nt,nt,3,nt,nt
O=C1NC(=S)N(C(=O)c2ccc(F)cc2)/C1=C/c1ccccc1,0,6,3,3,67,nt
CC1CCCC(NC(=O)COC(=O)/C=C/c2ccc3c(c2)OCO3)C1C (stereo unspecified),-1,-2,1,-70,98*,96*
CC(=NNc1nc(C(C)(C)C)cs1)c1ccccc1,nt,nt,nt,6,nt,nt
CCCOC(=O)c1ccc(Oc2cn[nH]c2-c2ccc(OC)cc2O)cc1,-6,0,-3,0,106*,116*
Cc1cc(=O)n2nc(N3CCCC(C(=O)NCc4ccccc4)C3)sc2n1 (stereo unspecified),0,-1,0,3,nt,nt
CCOC(=O)C1=C(C)N=c2sc(=Cc3cccn3C)c(=O)n2C1c1cccc(OC)c1OC (stereo unspecified),nt,nt,nt,-3,nt,nt
CC1=C(C)/C(=N\OS(=O)(=O)c2ccccc2)C=CC1=O,-6,11,-11,nt,nt,124*
COc1ccccc1C(=O)NC(=Nc1nc2ccccc2o1)NC(=O)c1ccccc1OC,-5,-5,-5,3,106*,134*
O=[N+]([O-])c1cc(CN2CCOCC2)c2cccnc2c1O,nt,nt,nt,nt,19,nt
O=C1C(C2=NC(c3ccccn3)C3C(=O)N(c4ccc(Cl)cc4Cl)C(=O)C23)=C(O)c2ccccc21 (stereo unspecified),3,-4,20,-2,105*,118*
O=C(CC(=O)c1ccccc1O)c1ccc(F)cc1,2,0,17,2,101*,62
NC(=O)CC(NC(=O)Cc1cccc2ccccc12)c1ccc(NCc2ccc(F)cc2)c([N+](=O)[O-])c1 (stereo unspecified),-3,-2,-3,nt,105*,108*
SMILES,XBP1 UPR activ,Fh CTSL1 inh,CHOP UPR activ,UCH37 inh,CHOP inhibitor,CHOP confirm
COCCn1cnc2c(c1=O)c1nc3ccccc3nc1n2/N=C/c1cccc(OC)c1,12,4,1,nt,101*,107*
CCOc1cc(C)c(-c2onc(C(F)(F)F)c2-c2csc(C)n2)c(O)c1,2,3,2,3,105*,72*
Cc1sc(-c2ccncc2)nc1OC(=O)c1cc(Cl)cc(Cl)c1,21,-4,10,-1,104*,63
O=C(NN=Cc1ccc(OC(=O)c2ccco2)cc1)c1ccncc1,nt,nt,nt,-3,nt,nt
CC(CNC(=S)Nc1cc(F)cc(F)c1)CSc1ccc(Cl)cc1 (stereo unspecified),-1,1,-1,2,97*,86*
Cc1c(C(=O)NCc2cccnc2)oc2c1C(=O)CC(C)(C)C2,0,-2,0,2,22,nt
CC1=NOC(=O)/C1=C/c1ccc2c(c1)OCO2,-2,3,0,5,100*,-27
Clc1ccc(Cn2cc(/C=N/n3cnnc3)c3ccccc32)c(Cl)c1,1,1,0,nt,108*,49
CCOc1ccc(C2NCCc3cc(OC)c(OC)cc32)cc1OC (stereo unspecified),3,2,2,1,nt,nt
S=C(Nc1ccc(Oc2ccccc2)cc1)NC1CCCCCC1,nt,3,nt,-3,37,nt
O=C(N/N=C/c1c[nH]c2ccccc12)c1cc(-c2ccc(-c3ccccc3)cc2)n[nH]1,4,3,29,nt,109*,40
CC1(C)Cc2ccccc2C(NN=Cc2ccc([N+](=O)[O-])cc2)=N1,nt,nt,nt,-2,nt,nt
O=C(CN1c2ccccc2Sc2ccccc21)NNC(=O)Nc1cccc(Cl)c1,-1,1,2,5,103*,118*
Cc1ccc(NC(=O)/C(=C\c2ccc([N+](=O)[O-])cc2)NC(=O)c2ccccc2)cc1,0,-2,3,7,98*,-4
O=C(Nc1ccccc1NC(=O)NC1CCCCC1)NC1CCCCC1,2,-2,3,0,104*,114*
CCOC(=O)C(=NO)C(C)=NNC(C)=O,nt,nt,nt,-2,nt,nt
COC(=O)C(Cc1cnc(Cl)s1)(C(=O)OC)c1ccc(C(F)(F)F)cc1[N+](=O)[O-],-1,-3,-2,5,98*,24
CCN(CC)CCOC(=O)c1ccc(N/C=C(/C#N)c2nc(-c3cccc(OC)c3)cs2)cc1,-1,2,2,3,105*,80*
Nc1nonc1-n1nnc(C(=O)NN=Cc2ccc(Br)cc2)c1CN1CCOCC1,nt,nt,nt,5,nt,nt
O=C1c2ccccc2NC(c2ccc(-c3ccccc3F)o2)N1O (stereo unspecified),0,nt,7,-1,nt,nt
O=C(Nc1ccc(S(=O)(=O)N2CCOCC2)cc1)c1ccc(CN2CCc3ccccc3C2)cc1,-5,2,5,1,101*,89*
O=C(COC(=O)c1n[nH]c(=O)c2ccccc12)c1ccc(Br)cc1,-2,-1,1,0,104*,-70
COc1ccc(-c2cc(C(F)(F)F)nc(N)n2)cc1,4,-3,4,-15,8,nt
Cc1cccc(-c2onc3ccc(C4(C)OCCO4)cc23)c1,-1,1,3,nt,106*,32
CCc1ccc(OC2=NS(=O)(=O)c3ccccc32)cc1,nt,nt,nt,2,-2,nt
SMILES,XBP1 UPR activ,Fh CTSL1 inh,CHOP UPR activ,UCH37 inh,CHOP inhibitor,CHOP confirm
C=CCOc1ccc2c(c1)C(=NO)c1cc(OCC=C)ccc1-2,7,-1,2,3,104*,59
CCC(C)[C@H](N)C(=O)NCC1CCC(C(=O)N[C@@H](Cc2ccccc2)C(=O)O)CC1 (stereo partly specified),nt,nt,nt,1,nt,nt
O=C1c2cccc3cccc(c23)C(=O)N1Nc1ccccc1,6,4,-2,5,13,nt
CCOC(=O)c1ccc(N=Cc2nc(-c3ccccc3)oc2OC(C)=O)cc1,5,31*,1,7,106*,-19
O=C(CSc1ccc(C(F)(F)F)cc1[N+](=O)[O-])Nc1ccccc1,-1,-3,0,7,97*,3
CC1CCCN(S(=O)(=O)c2ccc(C(=O)Nc3nnc(-c4ccccc4Cl)o3)cc2)C1 (stereo unspecified),5,0,3,-2,98*,34
CCOc1cc(C=NNC(=O)C(=O)Nc2cc(Cl)ccc2C)ccc1O,nt,nt,nt,-1,nt,nt
